Screens from PubChem.
In the library only some 2.3% were active in any assay of this set; here they are far more common.
TRPC6 act = mouse TRPC6 channel activation; Q61143; HEK293-TRPC6 membrane potential dye fluorescence; hits give high values; B-score at 10 µM; 0.13% of 310,000 active; AID 2550;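 active = B-score of the integrated fluorescence ratio above library mean plus 3 SD, and starting fluorescence ratio within library mean plus 5 SD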;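 also: higher score means more depolarization so channel activation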
TRPC4 potent = TRPC4 (mouse) allosteric potentiation | Q9QUQ5 | HEK293 TRPC4beta/mu-opioid, DAMGO EC20, Fluo-4 Ca2+ flux; hits give high values | B-score at 10 µM | 0.42% of 310,000 active | AID 2227;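 active = B-score of calcium response area above 5 SD of library B-scores, with initial fluorescence ratio within 5 SD of library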
Target sequence (Q9QUQ5 whole entry, looked up): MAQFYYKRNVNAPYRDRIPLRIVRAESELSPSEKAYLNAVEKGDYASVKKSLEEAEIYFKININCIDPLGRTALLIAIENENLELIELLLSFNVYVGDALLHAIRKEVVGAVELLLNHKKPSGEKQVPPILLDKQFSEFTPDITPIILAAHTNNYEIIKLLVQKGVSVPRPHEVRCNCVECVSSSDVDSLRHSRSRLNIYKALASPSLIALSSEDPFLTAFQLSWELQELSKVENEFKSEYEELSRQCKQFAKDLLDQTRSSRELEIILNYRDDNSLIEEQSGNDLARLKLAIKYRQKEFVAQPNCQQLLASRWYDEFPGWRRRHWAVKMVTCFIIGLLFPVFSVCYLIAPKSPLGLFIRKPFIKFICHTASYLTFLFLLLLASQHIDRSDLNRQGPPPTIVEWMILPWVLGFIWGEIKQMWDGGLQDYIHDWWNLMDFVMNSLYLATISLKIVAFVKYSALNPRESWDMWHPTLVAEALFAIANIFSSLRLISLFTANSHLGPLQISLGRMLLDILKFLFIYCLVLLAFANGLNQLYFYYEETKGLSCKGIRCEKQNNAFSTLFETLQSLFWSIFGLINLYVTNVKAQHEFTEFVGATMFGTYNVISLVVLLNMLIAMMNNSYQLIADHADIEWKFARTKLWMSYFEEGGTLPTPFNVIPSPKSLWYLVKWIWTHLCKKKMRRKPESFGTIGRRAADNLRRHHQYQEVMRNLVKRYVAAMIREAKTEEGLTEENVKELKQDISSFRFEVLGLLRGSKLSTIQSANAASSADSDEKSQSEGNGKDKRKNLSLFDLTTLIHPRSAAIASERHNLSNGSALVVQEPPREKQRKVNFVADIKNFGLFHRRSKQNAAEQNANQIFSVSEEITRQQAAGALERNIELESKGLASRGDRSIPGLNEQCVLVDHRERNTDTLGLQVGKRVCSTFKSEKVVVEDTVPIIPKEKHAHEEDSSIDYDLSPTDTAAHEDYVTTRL
TRPC4 act = opens the mouse TRPC4 cation channel; 0.49% of 310,000 active; B-score at 10 µM; HEK293 TRPC4beta/mu-opioid, Fluo4 calcium fluorescence; hits give high values;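 active = B-score above 5 SD of library B-scores, and initial fluorescence ratio not above library mean plus 5 SD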;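 also: positive B-score marks a calcium rise read as TRPC4 activation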
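Assay system: HEK293 stable line with TRPC4beta plus mu-opioid receptor; schedule: 45 min room-temperature Fluo4 loading, 110 s read; technique: kinetic Fluo4 calcium fluorescence; evaluation: integrated baseline-normalised fluorescence ratio, converted to per-well B score; controls: buffer (low) and maximal DAMGO (high)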
TRPC6 inh = mouse TRPC6 channel inhibition; Q61143; HEK293-TRPC6, membrane potential dye, ACh-evoked depolarization; hits give low values; B-score at 10 µM; 1.1% of 310,000 active; AID 2553;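 active = B-score under library mean minus 3 SD, initial fluorescence not abnormally high, positive integrated signal ratio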;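 also: B-score derived from integrated fluorescence ratio over the kinetic read; more negative B-score means stronger inhibition of depolarization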
TRPC4 block = inhibitors of mouse TRPC4 channel; B-score at 10 µM; AID 2247; 0.39% of 300,000 active; HEK293 TRPC4beta/mu-opioid, DAMGO-evoked Fluo4 calcium flux; hits give low values; Q9QUQ5;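 active = B-score over 3 SD under the library average, no early fluorescence shift, positive overall ratio signal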
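Signal: kinetic Fluo4 fluorescence imaging of calcium influx. Material: stable TRPC4beta/mu-opioid receptor HEK293 cells. Probe or stimulus: DAMGO in two steps, submaximal then maximal.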
Large screens that a line does not name were inactive.

O=c1cc(N2CCCCC2)c(-c2ccccc2)nn1Cc1ccccc1Cl	TRPC4 potent 14
CCn1c(CN2CCOCC2)nnc1SCC(=O)Nc1ccc(C(C)=O)cc1	none
Cc1nn(CCCC(=O)NCc2ccco2)c(=O)c2nn(-c3ccccc3)c(C)c12	none
Cc1ccc(COn2c(-c3ccc(Cl)cc3Cl)nc3ncccc32)cc1	TRPC4 act 59, TRPC4 block -8
C=CCNC(=S)N1CCN(c2ccccc2Cl)CC1	none
Cc1csc2c(N3CCN(C(=O)NC(C)(C)C)CC3)ncnc12	TRPC4 act 84
Cc1cccc(NC(=S)NCc2ccncc2)c1C	none
COc1ccc2oc(C(=O)OCC(=O)NCc3ccccc3OC)c(C)c2c1	none
CCN1CCCC1CNC(=O)c1csc2c1CCCC2 (stereo not given)	TRPC4 act 79
O=C(NCCc1ccc(F)cc1)Nc1ccc([N+](=O)[O-])cc1	none
N=c1c2c(ncn1Cc1ccco1)Oc1cc(O)ccc1C2c1ccccc1 (stereo not given)	TRPC4 act 57
O=C(Cn1c(NCCCO)nc2ccccc21)c1ccc(Br)cc1	TRPC4 block -7
Cc1csc(CN(C)C(=O)CC2C(=O)NCCN2Cc2ccc(F)cc2Cl)n1 (stereo not given)	none
Cc1ccc(-c2csc(N(CCCN(C)C)C(=O)c3ccco3)n2)cc1	TRPC4 block -6
COc1ccc(C2=NS(=O)(=O)N(C)C(C(=O)N3CCC(C(N)=O)CC3)=C2)cc1	none
CN1CCN(c2ccc(NC(=O)COc3ccccc3)cc2Cl)CC1	none
Cc1csc(CN(C)C(=O)CC2C(=O)NCCN2Cc2ccc(Cl)c(F)c2)n1 (stereo not given)	TRPC4 potent 12
CCOC(=O)c1c(CSC(=N)N)n(-c2ccccc2)c2cc(Br)c(OC(C)=O)cc12	TRPC4 potent 14
Cc1ccc(/C=C2\SC(=S)N(C(Cc3ccccc3)C(=O)O)C2=O)cc1 (stereo not given)	TRPC4 block -8
Cc1cc(NC(=O)Cn2c(=O)n(CCCCC(=O)NC3CCN(Cc4ccccc4)CC3)c(=O)c3ccccc32)n[nH]1	TRPC4 potent 11
CC[n+]1c(C=C2C=C(C)OC(C)=C2)sc2ccccc21	TRPC4 block -8
Cc1nn(CC(=O)NCCc2ccc(Cl)cc2)c(=O)c2cccn12	none
Cc1ccc(-c2nnn(CC(=O)N(Cc3ccco3)C(C(=O)NC3CCCC3)c3cccs3)n2)o1 (stereo not given)	none
CCOc1ccc(CNC(=O)c2ccc3nc(N4CCOCC4)sc3c2)cc1	none
COc1cc(OC)c(OC)cc1CN(C)CCc1ccccn1	TRPC4 act 64
Oc1ccccc1N=Nc1ccccc1O	none
CCCCn1c(NCCO)nc2ccccc21	TRPC4 block -6
CC1CCN(c2ccc3c(c2)S(=O)(=O)c2ccccc2C3=O)CC1	none
Cc1ccccc1CN1CCC(CNC(=O)C2CCCN(c3ncnc4c3nc3n4CCCCC3)C2)CC1 (stereo not given)	none
COc1ccc(OC2CCN(S(=O)(=O)c3cccc(F)c3)CC2)cc1	TRPC4 potent 11
Cc1cc(N2CCN(c3cccc(C(F)(F)F)c3)CC2)n2ncnc2n1	none
CCOc1cc(/C=C2\C(=O)ON=C2c2ccccc2)cc(Br)c1O	TRPC6 act 17
O=C(c1ccc(COc2ccccc2Br)o1)N1N=C(C(F)F)CC1(O)C(F)F (stereo not given)	none
N/C(Cc1cccc2ccccc12)=N\OC(=O)c1cccs1	TRPC4 block -6
Cc1ccc(NC(=O)c2cc(S(=O)(=O)N3CCCC3)c[nH]2)c(C)c1	none
CCOC(=O)C1(CC2CCCCO2)CCN(Cc2ccccc2-c2ccco2)CC1 (stereo not given)	TRPC4 act 78
COc1cc(/C=N/NC(=O)COc2ccc([N+](=O)[O-])cc2)ccc1OCC(=O)N1CCOCC1	none
COc1cccc(C(=O)OCC(=O)c2c[nH]c3ccccc23)c1O	none
CC1(C)CC(=O)N(c2ccc(Cl)cc2Cl)C(=O)C1	none
